In ChEMBL document CHEMBL4342476, “Identification of RIPK3 Type II Inhibitors Using High-Throughput Mechanistic Studies in Hit Triage” (ACS Med Chem Lett, 2020):

How the values were obtained:
[1] = target: T1, Receptor-interacting serine/threonine-protein kinase 2 (Homo sapiens, UniProt O43353); assay: Displacement of fluorescein labeled ATP probe from His/GST-tagged RIPK2 (unknown origin) incubated for 60 mins by HTRF assay
[2] = target: T2, Receptor-interacting serine/threonine-protein kinase 3 (Homo sapiens, UniProt Q9Y572); assay: Displacement of fluorescein labeled ATP probe from full length His/GST-tagged RIPK3 (unknown origin) incubated for 60 mins by HTRF assay
Target sequence in this assay (Q9Y572 whole entry): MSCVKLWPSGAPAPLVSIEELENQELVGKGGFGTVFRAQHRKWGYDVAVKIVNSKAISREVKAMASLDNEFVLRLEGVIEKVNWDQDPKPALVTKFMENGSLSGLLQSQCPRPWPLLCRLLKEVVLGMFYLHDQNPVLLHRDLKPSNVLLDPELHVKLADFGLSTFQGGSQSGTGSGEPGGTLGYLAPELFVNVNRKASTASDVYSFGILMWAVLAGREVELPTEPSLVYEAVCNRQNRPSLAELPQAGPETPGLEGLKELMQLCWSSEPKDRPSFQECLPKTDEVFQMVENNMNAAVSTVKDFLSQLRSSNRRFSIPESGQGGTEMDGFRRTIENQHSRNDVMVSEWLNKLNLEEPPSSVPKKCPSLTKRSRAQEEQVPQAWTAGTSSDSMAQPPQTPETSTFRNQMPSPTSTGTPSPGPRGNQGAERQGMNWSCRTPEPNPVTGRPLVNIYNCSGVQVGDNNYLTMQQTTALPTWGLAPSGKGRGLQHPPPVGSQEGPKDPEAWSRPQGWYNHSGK

[3] = target: T3, Receptor-interacting serine/threonine-protein kinase 1 (Homo sapiens, UniProt Q13546); assay: Displacement of fluorescein labeled ATP probe from full length His/GST-tagged RIPK1 (unknown origin) incubated for 60 mins by HTRF assay
T3 sequence (Q13546 whole entry): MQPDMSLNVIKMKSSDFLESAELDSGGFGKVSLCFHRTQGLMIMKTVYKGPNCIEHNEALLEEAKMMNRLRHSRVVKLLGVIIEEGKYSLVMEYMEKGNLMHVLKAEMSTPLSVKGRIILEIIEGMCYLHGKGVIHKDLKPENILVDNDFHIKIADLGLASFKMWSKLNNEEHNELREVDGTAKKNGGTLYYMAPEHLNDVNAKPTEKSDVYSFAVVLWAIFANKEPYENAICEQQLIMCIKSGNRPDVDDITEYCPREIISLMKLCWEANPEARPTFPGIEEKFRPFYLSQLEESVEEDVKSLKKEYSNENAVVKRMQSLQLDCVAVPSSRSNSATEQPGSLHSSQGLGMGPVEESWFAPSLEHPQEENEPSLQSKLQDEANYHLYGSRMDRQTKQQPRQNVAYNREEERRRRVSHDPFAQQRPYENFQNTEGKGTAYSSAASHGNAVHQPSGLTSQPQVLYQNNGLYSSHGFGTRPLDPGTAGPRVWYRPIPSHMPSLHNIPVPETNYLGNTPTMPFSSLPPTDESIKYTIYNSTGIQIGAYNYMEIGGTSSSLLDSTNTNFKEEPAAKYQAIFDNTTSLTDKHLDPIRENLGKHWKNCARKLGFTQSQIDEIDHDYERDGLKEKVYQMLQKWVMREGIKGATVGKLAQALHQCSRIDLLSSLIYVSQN

[4] = target: T3, Receptor-interacting serine/threonine-protein kinase 1; assay: Displacement of fluorescein labeled ATP probe from His/GST-tagged RIPK1 (unknown origin) incubated for 60 mins by HTRF assay
[5] = target: Hepatocyte growth factor receptor (Homo sapiens, UniProt P08581); assay: Displacement of fluorescein labeled ATP probe from His/GST-tagged c-Met (unknown origin) incubated for 60 mins by HTRF assay
Hepatocyte growth factor receptor, sequence (P08581 whole entry): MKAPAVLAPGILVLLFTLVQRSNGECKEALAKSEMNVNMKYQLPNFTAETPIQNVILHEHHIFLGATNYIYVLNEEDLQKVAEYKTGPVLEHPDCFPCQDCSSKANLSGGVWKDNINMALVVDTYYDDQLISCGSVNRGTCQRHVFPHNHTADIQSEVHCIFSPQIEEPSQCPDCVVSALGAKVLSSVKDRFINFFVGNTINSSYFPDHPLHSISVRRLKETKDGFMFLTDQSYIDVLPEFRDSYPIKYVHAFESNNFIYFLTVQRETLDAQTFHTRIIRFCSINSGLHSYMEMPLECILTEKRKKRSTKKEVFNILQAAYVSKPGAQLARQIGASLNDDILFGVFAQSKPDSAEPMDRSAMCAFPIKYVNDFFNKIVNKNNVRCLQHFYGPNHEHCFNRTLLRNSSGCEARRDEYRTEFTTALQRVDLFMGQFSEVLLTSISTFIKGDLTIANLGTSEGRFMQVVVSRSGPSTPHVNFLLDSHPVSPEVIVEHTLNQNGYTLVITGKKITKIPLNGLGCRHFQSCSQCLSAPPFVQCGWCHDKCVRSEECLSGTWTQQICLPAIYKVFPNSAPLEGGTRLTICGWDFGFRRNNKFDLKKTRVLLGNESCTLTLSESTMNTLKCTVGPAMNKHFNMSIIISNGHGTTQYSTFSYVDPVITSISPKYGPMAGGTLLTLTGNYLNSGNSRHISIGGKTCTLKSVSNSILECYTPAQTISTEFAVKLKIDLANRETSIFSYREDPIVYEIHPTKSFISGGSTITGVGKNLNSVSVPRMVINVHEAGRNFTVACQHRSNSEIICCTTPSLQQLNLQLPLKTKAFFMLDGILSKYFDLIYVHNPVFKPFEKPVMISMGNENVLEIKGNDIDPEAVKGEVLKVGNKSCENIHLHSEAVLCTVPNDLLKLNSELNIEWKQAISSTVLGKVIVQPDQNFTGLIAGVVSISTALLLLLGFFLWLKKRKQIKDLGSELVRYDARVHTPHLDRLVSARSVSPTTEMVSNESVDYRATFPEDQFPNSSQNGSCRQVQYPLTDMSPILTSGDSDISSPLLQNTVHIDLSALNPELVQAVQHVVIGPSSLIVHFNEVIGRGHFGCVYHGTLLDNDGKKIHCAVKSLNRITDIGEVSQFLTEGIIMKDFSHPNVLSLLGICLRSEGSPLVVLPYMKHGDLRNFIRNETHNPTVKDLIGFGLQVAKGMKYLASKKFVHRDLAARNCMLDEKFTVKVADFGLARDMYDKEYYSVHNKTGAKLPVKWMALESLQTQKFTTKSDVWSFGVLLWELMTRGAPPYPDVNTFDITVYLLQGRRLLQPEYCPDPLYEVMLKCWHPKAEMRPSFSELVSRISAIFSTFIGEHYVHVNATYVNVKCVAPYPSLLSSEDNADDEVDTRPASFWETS

[6] = target: Mitogen-activated protein kinase 14 (Homo sapiens, UniProt Q16539); assay: Binding affinity to p38alpha (unknown origin); type: ADME
Mitogen-activated protein kinase 14, sequence (Q16539 whole entry): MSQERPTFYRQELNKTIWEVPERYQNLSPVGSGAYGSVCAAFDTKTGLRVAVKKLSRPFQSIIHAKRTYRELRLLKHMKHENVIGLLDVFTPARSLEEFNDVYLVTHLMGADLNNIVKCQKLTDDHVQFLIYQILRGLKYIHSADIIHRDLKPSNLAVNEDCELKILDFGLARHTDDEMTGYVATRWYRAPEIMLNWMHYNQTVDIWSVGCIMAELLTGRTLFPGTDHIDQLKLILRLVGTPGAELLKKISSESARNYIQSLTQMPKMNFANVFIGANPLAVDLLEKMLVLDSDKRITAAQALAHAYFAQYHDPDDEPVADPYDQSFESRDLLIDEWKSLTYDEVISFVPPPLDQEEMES

Homo sapiens [7] = organism: Homo sapiens; assay: (§1) Selectivity index, ratio of IC50 for displacement of fluorescein labeled ATP probe from His/GST-tagged c-Met (unknown origin) incubated for 60 mins by HTRF assay to IC50 for displacement of fluorescein labeled ATP probe from full length His/GST-tagged RIPK3 (unknown origin) incubated for 60 mins by HTRF assay
[8] = Selectivity index, ratio of IC50 for displacement of fluorescein labeled ATP probe from His/GST-tagged RIPK1 (unknown origin) incubated for 60 mins by HTRF assay to IC50 for displacement of fluorescein labeled ATP probe from His/GST-tagged c-Met (unknown origin) incubated for 60 mins by HTRF assay; details: human, 1 h
[9] = Selectivity index, ratio of IC50 for displacement of fluorescein labeled ATP probe from His/GST-tagged RIPK2 (unknown origin) incubated for 60 mins by HTRF assay to IC50 for displacement of fluorescein labeled ATP probe from His/GST-tagged c-Met (unknown origin) incubated for 60 mins by HTRF assay; details: human, 1 h
Homo sapiens [10] = organism: Homo sapiens; assay: as §1, with “RIPK1” for “c-Met”
[11] = target: T1, Receptor-interacting serine/threonine-protein kinase 2; assay: Displacement of fluorescein labeled probe from full length human GST-tagged RIPK2 expressed in Sf9 cells incubated for 60 mins by HTRF assay
[12] = target: T2, Receptor-interacting serine/threonine-protein kinase 3; assay: Displacement of fluorescein labeled probe from full length human GST-tagged RIPK3 expressed in Sf9 cells incubated for 60 mins by HTRF assay
Target sequence in this assay (Q9Y572 whole entry): as the sequence (Q9Y572 whole entry) above

[13] = target: T3, Receptor-interacting serine/threonine-protein kinase 1; assay: Displacement of fluorescein labeled probe from full length human GST-tagged RIPK1 expressed in Sf9 cells incubated for 60 mins by HTRF assay
[14] = target: T2, Receptor-interacting serine/threonine-protein kinase 3; assay: Time dependent inhibition of full length His/GST-tagged RIPK3 (unknown origin) measured every 5 mins for 60 mins in presence of fluorescein labeled probe by HTRF assay relative to control; details: 1 h
Target sequence in this assay (Q9Y572 whole entry, looked up): as the sequence (Q9Y572 whole entry) above

[15] = target: T2, Receptor-interacting serine/threonine-protein kinase 3; assay: as above; details: 1 h; remark: listed apart in the source
Target sequence in this assay (Q9Y572 whole entry, looked up): as the sequence (Q9Y572 whole entry) above

[16] = target: T2, Receptor-interacting serine/threonine-protein kinase 3; assay: Time dependent inhibition of full length His/GST-tagged RIPK3 (unknown origin) measured every 5 mins for 60 mins in presence of fluorescein labeled probe by HTRF assay relative to control
Summary of the method: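 Active full-length RIPK3 was preformed as a complex with the fluorescent probe and antibody. Inhibitor was then added as an 11-point concentration-response series, with HTRF read at 5 and 60 min. Time dependency was scored as the fold shift in IC50 between the two reads; ≥5-fold flagged possible slow binding.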
Target sequence in this assay (Q9Y572 whole entry, looked up): as the sequence (Q9Y572 whole entry) above

T1 sequence (O43353 whole entry): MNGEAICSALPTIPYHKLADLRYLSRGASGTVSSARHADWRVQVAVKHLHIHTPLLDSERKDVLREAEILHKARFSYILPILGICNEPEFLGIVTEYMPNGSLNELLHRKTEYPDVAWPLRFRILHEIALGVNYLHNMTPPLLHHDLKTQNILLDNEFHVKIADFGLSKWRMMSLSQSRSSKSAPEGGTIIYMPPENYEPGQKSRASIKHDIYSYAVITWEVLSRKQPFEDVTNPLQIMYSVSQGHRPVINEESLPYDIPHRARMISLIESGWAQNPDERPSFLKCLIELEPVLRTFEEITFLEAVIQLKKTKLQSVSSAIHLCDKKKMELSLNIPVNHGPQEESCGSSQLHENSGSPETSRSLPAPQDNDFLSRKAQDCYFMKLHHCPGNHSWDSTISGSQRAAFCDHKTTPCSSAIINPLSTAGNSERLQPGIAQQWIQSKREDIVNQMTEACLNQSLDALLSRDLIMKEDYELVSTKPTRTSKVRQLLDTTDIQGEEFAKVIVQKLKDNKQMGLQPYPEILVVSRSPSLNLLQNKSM

| SMILES | IC50 [1] | IC50 [2] | IC50 [4] | IC50 [5] | further results |
| --- | --- | --- | --- | --- | --- |
| CC#Cc1c(Oc2ccc(NC(=O)c3cccn(-c4ccc(F)cc4)c3=O)cc2F)ccnc1N | 3000 nM | 16 nM |  |  | IC50 [3]: 600 nM |
| O=C(Nc1ccc(Oc2ccncc2)c(F)c1)c1cccn(-c2ccc(F)cc2)c1=O | > 15000 nM | 400 nM | > 15000 nM | 18 nM |  |
| Cc1cc(NC(=O)c2cccn(-c3ccc(F)cc3)c2=O)cc(C)c1Oc1ccnc(NC(=O)C2CC2)c1 | 3100 nM | 88 nM | 11000 nM | 300 nM |  |
| O=C(Nc1ccc(Oc2ccncc2)c2ccccc12)c1cccn(-c2ccc(F)cc2)c1=O | > 15000 nM | 50 nM | > 15000 nM | 12000 nM | Activity [6]: Active |
| O=C(Nc1ccc(Oc2ccnc3[nH]ccc23)c(F)c1)c1cccn(-c2ccc(F)cc2)c1=O | > 15000 nM | 180 nM | 1500 nM |  |  |
| Cc1c(NC(=O)c2cccn(-c3ccc(F)cc3)c2=O)ccc(Oc2ccncc2)c1C | > 15000 nM | 180 nM |  | > 1500 nM | Ratio IC50 (Homo sapiens [7]): > 10; IC50 [3]: > 15000 nM; Ratio IC50 [8]: > 10; Ratio IC50 [9]: > 10 |
| Cc1cc(NC(=O)c2cccn(-c3ccc(F)cc3)c2=O)cc(C)c1Oc1ccncc1 | 13000 nM | 320 nM | > 15000 nM | 500 nM |  |
| O=C(Nc1ccc(Oc2ccncc2)c(F)c1)c1cccc(-c2ccc(F)cc2)c1 | > 15000 nM | > 15000 nM | > 15000 nM | 4500 nM |  |
| Cc1c(NC(=O)c2cccn(-c3ccc(F)cc3)c2=O)ccc(Oc2ccnc(NC(=O)C3CC3)c2)c1C | > 10000 nM | 91 nM | 5500 nM | 1100 nM | Ratio IC50 (Homo sapiens [7]): 100 |
| O=C(Nc1ccc(Oc2ccnc(NC(=O)C3CC3)c2)c(F)c1)c1cccn(-c2ccc(F)cc2)c1=O | 1800 nM | 2.9 nM | 180 nM | 2.5 nM | Ratio IC50 (Homo sapiens [10]): 38 |
| Cc1ccc(COC(=O)Nc2cc(-c3cc4c([nH]3)CCNC4=O)ccn2)cc1 |  |  |  |  | IC50 [11]: 50 nM; IC50 [12]: 270 nM; IC50 [13]: 17000 nM; fold change (FC) [14]: 2 |
| Nc1ccc(C#Cc2c(Oc3ccc(NC(=O)c4cccn(-c5ccc(F)cc5)c4=O)cc3F)ccnc2N)nc1 |  |  |  |  | fold change (FC) [15]: 6; IC50 [11]: 2400 nM; IC50 [12]: 0.3 nM; IC50 [13]: 310 nM; fold change (FC) [14]: 6; fold change (FC) [16]: 6 |
| Cc1cc(NC(=O)c2cccn(-c3ccc(F)cc3)c2=O)ccc1Oc1ccnc(NC(=O)C2CC2)c1 | 680 nM | 8 nM | 200 nM | 6.3 nM |  |
